Measured values: ChEMBL document CHEMBL4390640, “Design of N-Benzoxaborole Benzofuran GSK8175-Optimization of Human Pharmacokinetics Inspired by Metabolites of a Failed Clinical HCV Inhibitor” (J Med Chem, 2019)

Columns and labels:
[1] = Clearance in rat at 1 mg/kg, iv by LC-MS/MS analysis; format: ADME, organism-based; settings: in vivo
[2] = Volume of distribution at steady state in rat at 1 mg/kg, iv by LC-MS/MS analysis; format: ADME, organism-based; settings: in vivo, read-out: Vdss
[3] = Half life in rat at 1 mg/kg, iv by LC-MS/MS analysis; format: ADME, organism-based; settings: in vivo
[4] = AUC in rat at 5 mg/kg, po by LC-MS/MS analysis; format: ADME, organism-based; settings: in vivo
[5] = Oral bioavailability in rat at 5 mg/kg by LC-MS/MS analysis; format: ADME, organism-based; settings: in vivo
[6] = Half life in human hepatocytes at 0.5 uM by LC-MS/MS analysis; format: ADME, cell-based, Hepatocyte
Method in brief: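 Cryopreserved human hepatocytes were incubated with compound for up to 2 h, and metabolic turnover was followed to estimate half-life.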

Cytochrome P450 2C9 = Cytochrome P450 2C9 (Homo sapiens, UniProt P11712); experiment: Inhibition of CYP2C9 in human liver microsomes using diclofenac as substrate preincubated for 10 mins followed by NADPH addition and measured by LC-MS/MS analysis; format: ADME
Cytochrome P450 2C19 = Cytochrome P450 2C19 (Homo sapiens, UniProt P33261); experiment: Inhibition of CYP2C19 in human liver microsomes using mephenytoin as substrate preincubated for 10 mins followed by NADPH addition and measured by LC-MS/MS analysis; format: ADME
Cytochrome P450 3A4 [7] = target: T1, Cytochrome P450 3A4 (Homo sapiens, UniProt P08684); experiment: Inhibition of CYP3A4 in human liver microsomes using atorvastatin as substrate preincubated for 7 mins followed by NADPH addition and measured by LC-MS/MS analysis; format: ADME
Cytochrome P450 3A4 [8] = target: T1, Cytochrome P450 3A4; experiment: Inhibition of CYP3A4 in human liver microsomes using midazolam as substrate preincubated for 7 mins followed by NADPH addition and measured by LC-MS/MS analysis; format: ADME
Cytochrome P450 3A4 [9] = target: T1, Cytochrome P450 3A4; experiment: Inhibition of CYP3A4 in human liver microsomes using nifedipine as substrate preincubated for 7 mins followed by NADPH addition and measured by LC-MS/MS analysis; format: ADME
[10] = Blood clearance in rat at 1 mg/kg, iv by LC-MS/MS analysis; format: ADME, organism-based; settings: whole blood
Method in brief: (§1)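 Rat and dog received a single i.v. dose of 1 mg/kg in DMSO/20% hydroxypropyl-β-cyclodextrin (10/90), pH adjusted. Clearance was taken from blood or plasma concentration–time profiles.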

[11] = Blood clearance in Beagle dog at 1 mg/kg, iv by LC-MS/MS analysis; format: ADME, organism-based, Canis lupus familiaris; settings: whole blood; method in brief: as §1
[12] = Plasma clearance in cynomolgus monkey at 1 mg/kg, iv by LC-MS/MS analysis; format: ADME, organism-based, Macaca fascicularis
[13] = Plasma clearance in CD1 mouse at 1 mg/kg, iv by LC-MS/MS analysis relative to hepatic blood flow; format: ADME, organism-based; settings: in vivo
Method in brief: (§2)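 Clearance expressed as a percentage of liver blood flow: compound blood or plasma clearance after i.v. dosing divided by the hepatic blood flow of that species.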

[14] = Blood clearance in rat at 1 mg/kg, iv by LC-MS/MS analysis relative to hepatic blood flow; format: ADME, organism-based; settings: in vivo; method in brief: as §2
[15] = Blood clearance in Beagle dog at 1 mg/kg, iv by LC-MS/MS analysis relative to hepatic blood flow; format: ADME, organism-based, Canis lupus familiaris; settings: in vivo; method in brief: as §2
[16] = Plasma clearance in cynomolgus monkey at 1 mg/kg, iv by LC-MS/MS analysis relative to hepatic blood flow; format: ADME, organism-based, Macaca fascicularis; settings: in vivo; method in brief: as §2
Hepatitis C virus = experiment: Antiviral activity against HCV genotype1 infected in human assessed as reduction in plasma viral RNA level at 420 mg, po administered as single dose; format: functional, Hepacivirus hominis, genotype 1
[17] = Half life in human assessed as 5-cyclopropyl-2-(4-fluorophenyl)-N-methyl-6-(methylsulfonamido)benzofuran-3-carboxamide level; format: ADME
[18] = Half life in rat hepatocytes at 0.5 uM by LC-MS/MS analysis; format: ADME, cell-based, Hepatocyte
[19] = target: Voltage-gated inwardly rectifying potassium channel KCNH2 (Homo sapiens, UniProt Q12809); experiment: Inhibition of human ERG by patch clamp electrophysiology method
Method in brief: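 hERG activity was measured by patch-clamp electrophysiology as the reduction in channel current caused by the compound, giving an IC50.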

Cytochrome P450 1A2 = target: T2, Cytochrome P450 1A2 (Homo sapiens, UniProt P05177); experiment: Inhibition of CYP1A2 in human liver microsomes at 0.033 to 33 uM using phenacetin as substrate preincubated for 10 mins followed by NADPH addition and measured by LC-MS/MS analysis; format: ADME
T2 sequence (P05177 whole entry): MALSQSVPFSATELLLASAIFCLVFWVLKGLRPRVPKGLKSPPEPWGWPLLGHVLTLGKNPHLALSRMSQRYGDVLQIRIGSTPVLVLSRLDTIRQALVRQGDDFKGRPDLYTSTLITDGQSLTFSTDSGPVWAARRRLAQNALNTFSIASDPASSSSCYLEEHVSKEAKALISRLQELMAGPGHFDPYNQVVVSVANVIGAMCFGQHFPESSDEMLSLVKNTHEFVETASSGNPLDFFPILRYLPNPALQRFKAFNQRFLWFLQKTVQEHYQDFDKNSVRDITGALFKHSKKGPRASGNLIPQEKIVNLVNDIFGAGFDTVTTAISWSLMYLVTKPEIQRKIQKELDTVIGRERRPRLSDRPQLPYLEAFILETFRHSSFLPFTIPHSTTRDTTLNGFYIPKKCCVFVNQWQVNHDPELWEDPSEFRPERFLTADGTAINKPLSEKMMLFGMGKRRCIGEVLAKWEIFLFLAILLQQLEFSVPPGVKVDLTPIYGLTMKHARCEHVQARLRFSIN

Cytochrome P450 2D6 = Cytochrome P450 2D6 (Homo sapiens, UniProt P10635); experiment: Inhibition of CYP2D6 in human liver microsomes at 0.033 to 33 uM using bufuralol as substrate preincubated for 10 mins followed by NADPH addition and measured by LC-MS/MS analysis; format: ADME
[20] = Blood clearance in CD1 mouse at 1 mg/kg, iv by LC-MS/MS analysis; format: ADME, organism-based; settings: whole blood
[21] = Blood clearance in CD1 mouse at 1 mg/kg, iv by LC-MS/MS analysis relative to hepatic blood flow; format: ADME, organism-based; settings: in vivo; method in brief: as §2
[22] = Blood clearance in cynomolgus monkey at 1 mg/kg, iv by LC-MS/MS analysis relative to hepatic blood flow; format: ADME, organism-based, Macaca fascicularis; settings: in vivo; method in brief: as §2

Sequence of Cytochrome P450 2C9 (P11712 whole entry): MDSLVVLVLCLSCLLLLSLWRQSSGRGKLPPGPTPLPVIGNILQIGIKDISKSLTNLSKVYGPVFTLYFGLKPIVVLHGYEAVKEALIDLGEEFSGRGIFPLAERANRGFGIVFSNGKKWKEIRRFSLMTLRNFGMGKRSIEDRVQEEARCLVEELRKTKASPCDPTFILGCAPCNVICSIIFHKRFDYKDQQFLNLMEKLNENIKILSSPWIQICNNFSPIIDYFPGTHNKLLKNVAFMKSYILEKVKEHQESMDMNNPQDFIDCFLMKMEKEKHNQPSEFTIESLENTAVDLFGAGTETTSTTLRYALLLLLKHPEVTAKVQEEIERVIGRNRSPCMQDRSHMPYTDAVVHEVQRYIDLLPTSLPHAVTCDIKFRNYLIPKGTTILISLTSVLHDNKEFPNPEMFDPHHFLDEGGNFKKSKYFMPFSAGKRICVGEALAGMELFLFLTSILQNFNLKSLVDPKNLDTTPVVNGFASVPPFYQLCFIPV
T1 sequence (P08684 whole entry): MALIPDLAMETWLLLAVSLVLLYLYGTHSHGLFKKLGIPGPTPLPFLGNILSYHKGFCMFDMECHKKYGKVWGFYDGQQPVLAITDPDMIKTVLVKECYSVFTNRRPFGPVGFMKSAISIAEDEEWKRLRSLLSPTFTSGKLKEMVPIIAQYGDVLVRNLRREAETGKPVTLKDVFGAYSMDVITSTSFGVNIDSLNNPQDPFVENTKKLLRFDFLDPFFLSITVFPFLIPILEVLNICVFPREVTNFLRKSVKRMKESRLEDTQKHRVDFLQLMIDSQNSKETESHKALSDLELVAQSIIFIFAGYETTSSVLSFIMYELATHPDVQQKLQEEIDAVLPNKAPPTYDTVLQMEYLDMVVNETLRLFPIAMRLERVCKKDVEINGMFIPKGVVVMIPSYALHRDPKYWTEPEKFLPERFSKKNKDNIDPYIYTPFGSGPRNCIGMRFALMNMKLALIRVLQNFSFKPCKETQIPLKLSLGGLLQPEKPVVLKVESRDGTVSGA
Sequence of Cytochrome P450 2C19 (P33261 whole entry): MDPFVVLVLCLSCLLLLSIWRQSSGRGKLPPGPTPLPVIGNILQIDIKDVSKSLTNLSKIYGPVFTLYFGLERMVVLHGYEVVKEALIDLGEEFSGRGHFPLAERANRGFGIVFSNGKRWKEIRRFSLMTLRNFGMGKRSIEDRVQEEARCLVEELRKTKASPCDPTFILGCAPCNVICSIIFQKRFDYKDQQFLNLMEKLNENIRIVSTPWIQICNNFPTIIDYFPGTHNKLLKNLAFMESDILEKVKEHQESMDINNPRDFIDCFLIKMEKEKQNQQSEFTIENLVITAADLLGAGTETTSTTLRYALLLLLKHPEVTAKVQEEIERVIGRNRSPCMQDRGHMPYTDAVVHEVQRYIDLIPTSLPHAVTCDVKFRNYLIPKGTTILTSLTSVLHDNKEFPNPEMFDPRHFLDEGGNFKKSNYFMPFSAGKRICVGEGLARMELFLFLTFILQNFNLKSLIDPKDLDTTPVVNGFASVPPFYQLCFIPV
Sequence of Voltage-gated inwardly rectifying potassium channel KCNH2 (Q12809 whole entry): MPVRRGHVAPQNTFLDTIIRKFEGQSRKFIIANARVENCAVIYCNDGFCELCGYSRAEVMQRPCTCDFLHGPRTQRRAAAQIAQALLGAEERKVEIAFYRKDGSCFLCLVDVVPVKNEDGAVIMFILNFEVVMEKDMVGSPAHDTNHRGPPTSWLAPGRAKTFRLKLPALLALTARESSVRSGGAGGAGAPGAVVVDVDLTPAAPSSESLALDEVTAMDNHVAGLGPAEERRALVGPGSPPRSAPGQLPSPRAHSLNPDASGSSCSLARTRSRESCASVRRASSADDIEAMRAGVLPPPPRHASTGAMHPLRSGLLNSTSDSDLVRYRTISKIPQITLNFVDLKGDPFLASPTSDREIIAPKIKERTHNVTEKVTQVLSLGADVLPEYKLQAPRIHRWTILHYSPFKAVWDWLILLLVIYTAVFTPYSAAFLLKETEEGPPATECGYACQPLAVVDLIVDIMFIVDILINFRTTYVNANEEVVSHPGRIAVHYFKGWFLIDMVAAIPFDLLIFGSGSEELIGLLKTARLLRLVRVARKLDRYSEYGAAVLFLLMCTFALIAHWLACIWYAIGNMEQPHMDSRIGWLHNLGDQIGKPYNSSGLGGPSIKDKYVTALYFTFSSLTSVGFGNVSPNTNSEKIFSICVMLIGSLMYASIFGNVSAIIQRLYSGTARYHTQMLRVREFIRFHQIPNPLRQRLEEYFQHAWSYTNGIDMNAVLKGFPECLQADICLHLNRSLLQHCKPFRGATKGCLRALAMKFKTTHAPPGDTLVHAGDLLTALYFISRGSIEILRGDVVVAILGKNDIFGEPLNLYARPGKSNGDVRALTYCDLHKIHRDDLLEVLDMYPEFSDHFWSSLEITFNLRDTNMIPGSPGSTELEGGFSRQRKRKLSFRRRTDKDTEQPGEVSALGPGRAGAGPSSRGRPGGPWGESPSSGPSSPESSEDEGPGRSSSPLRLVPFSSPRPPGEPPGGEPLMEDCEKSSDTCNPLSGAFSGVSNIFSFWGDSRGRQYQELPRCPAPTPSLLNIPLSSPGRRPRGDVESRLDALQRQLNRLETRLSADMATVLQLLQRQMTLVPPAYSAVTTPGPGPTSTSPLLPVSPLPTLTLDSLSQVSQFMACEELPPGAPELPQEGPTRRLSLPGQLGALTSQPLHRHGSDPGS
Sequence of Cytochrome P450 2D6 (P10635 whole entry): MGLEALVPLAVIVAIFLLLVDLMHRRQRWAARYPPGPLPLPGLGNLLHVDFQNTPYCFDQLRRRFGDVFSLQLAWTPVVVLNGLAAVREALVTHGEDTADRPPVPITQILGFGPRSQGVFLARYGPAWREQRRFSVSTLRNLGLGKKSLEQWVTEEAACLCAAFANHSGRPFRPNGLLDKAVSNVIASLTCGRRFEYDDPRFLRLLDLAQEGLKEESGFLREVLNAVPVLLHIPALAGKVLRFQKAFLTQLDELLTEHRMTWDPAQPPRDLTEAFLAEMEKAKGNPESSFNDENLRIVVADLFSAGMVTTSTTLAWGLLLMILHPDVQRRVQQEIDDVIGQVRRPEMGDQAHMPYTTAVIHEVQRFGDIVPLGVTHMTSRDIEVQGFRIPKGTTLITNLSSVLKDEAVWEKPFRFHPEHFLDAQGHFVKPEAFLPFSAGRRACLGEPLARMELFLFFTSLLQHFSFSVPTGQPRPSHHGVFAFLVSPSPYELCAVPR

## CNC(=O)c1c(-c2ccc(F)cc2)oc2cc(N(Cc3ccc(B(O)O)c(F)c3)S(C)(=O)=O)c(C3CC3)cc12
[1]
  clearance: 29 mL/min/kg
[2]
  Vd: 1.4 L/kg
[3]
  half-life: 1 h
[4]
  AUC: 700 ng·h/mL
[5]
  bioavailability: 23%
[6]
  half-life at 0.5 µM: 1 h
Cytochrome P450 2C9
  IC50: 4.9 µM
Cytochrome P450 2C19
  IC50: 18 µM
Cytochrome P450 3A4 [7]
  IC50: 7.1 µM
Cytochrome P450 3A4 [8]
  IC50: > 33 µM
Cytochrome P450 3A4 [9]
  IC50: 28 µM
[10]
  clearance: 29 mL/min/kg
[11]
  clearance: 11 mL/min/kg
[12]
  clearance: 48 mL/min/kg
[13]
  CL: 1.1%
[14]
  CL: 37%
[15]
  CL: 19%
[16]
  CL: 100%
Hepatitis C virus
  Activity: 1.33 log10IU/ml
[17]
  t1/2: 45 h

## CNC(=O)c1c(-c2ccc(F)cc2)oc2cc(N(C3CCc4c(B(O)O)cccc43)S(C)(=O)=O)c(C3CC3)cc12 (stereo not given)
[1]
  clearance: 69 mL/min/kg
[2]
  Vd: 3.5 L/kg
[3]
  half-life: 1.1 h
[4]
  AUC: 40 ng·h/mL
[5]
  bioavailability: 4%
[18]
  half-life at 0.5 µM: 0.75 h
[6]; 0.5 µM
  t1/2: < 0.25 h

## CNC(=O)c1c(-c2ccc(F)cc2)oc2cc(N(c3ccc(B(O)O)c(Cl)c3)S(C)(=O)=O)c(C3CC3)cc12
[1]
  clearance: 5.1 mL/min/kg
[2]
  Vd: 1.1 L/kg
[3]
  half-life: 3.7 h
[4]
  AUC: 4800 ng·h/mL
[5]
  bioavailability: 27%
Cytochrome P450 2C9
  IC50: 2.6 µM
Cytochrome P450 2C19
  IC50: 7.4 µM
Cytochrome P450 3A4 [7]
  IC50: 4.2 µM
Cytochrome P450 3A4 [8]
  IC50: > 33 µM
Cytochrome P450 3A4 [9]
  IC50: 8.1 µM
[19]
  IC50: 1.6 µM

## CNC(=O)c1c(-c2ccc(F)cc2)oc2cc(N(c3cc(Cl)c4c(c3)COB4O)S(C)(=O)=O)c(C3CC3)cc12
[2]
  Vd: 0.9 L/kg
[3]
  half-life: 2.8 h
[4]
  AUC: 5400 ng·h/mL
Cytochrome P450 2C9
  IC50: 22 µM
Cytochrome P450 2C19
  IC50: > 33 µM
Cytochrome P450 3A4 [7]
  IC50: > 33 µM
Cytochrome P450 3A4 [8]
  IC50: > 33 µM
Cytochrome P450 3A4 [9]
  IC50: > 33 µM
Cytochrome P450 1A2
  inhibition (INH): Active
Cytochrome P450 2D6
  inhibition (INH): Active
[19]
  IC50: 16 µM
[20]
  clearance: 0.7 mL/min/kg
[21]
  CL: 0.6%
[14]
  CL: 8.9%
[15]
  CL: 2.1%
[22]
  CL: 13%

## CNC(=O)c1c(-c2ccc(F)cc2)oc2cc(N(Cc3ccc(B(O)O)cc3C(F)(F)F)S(C)(=O)=O)c(C3CC3)cc12
[1]
  clearance: 3.5 mL/min/kg

## CNC(=O)c1c(-c2ccc(F)cc2)oc2cc(N3C(=O)OC[C@@H]3c3ccc(B(O)O)c(F)c3)c(C3CC3)cc12
[1]
  clearance: 22 mL/min/kg
[2]
  Vd: 1.3 L/kg
[3]
  half-life: 1.2 h
[4]
  AUC: 280 ng·h/mL
[5]
  bioavailability: 8%

## CNC(=O)c1c(-c2ccc(F)cc2)oc2cc(-n3ncnc3-c3ccc(B(O)O)c(F)c3)c(C3CC3)cc12
[1]
  clearance: 4.5 mL/min/kg
[2]
  Vd: 0.9 L/kg
[3]
  half-life: 2.6 h
[4]
  AUC: 7600 ng·h/mL
[5]
  bioavailability: 40%
Cytochrome P450 2C9
  IC50: 2.7 µM
Cytochrome P450 2C19
  IC50: 1.2 µM
Cytochrome P450 3A4 [7]
  IC50: 8.9 µM
Cytochrome P450 3A4 [8]
  IC50: > 33 µM
Cytochrome P450 3A4 [9]
  IC50: > 33 µM

## CNC(=O)c1c(-c2ccc(F)cc2)oc2cc(-n3nccc3-c3ccc(B(O)O)c(F)c3)c(C3CC3)cc12
[1]
  clearance: 5.4 mL/min/kg
[2]
  Vd: 1.3 L/kg
[3]
  half-life: 3.4 h
[4]
  AUC: 10000 ng·h/mL
[5]
  bioavailability: 64%
Cytochrome P450 2C9
  IC50: 1.5 µM
Cytochrome P450 2C19
  IC50: 23 µM
Cytochrome P450 3A4 [7]
  IC50: 2 µM
Cytochrome P450 3A4 [8]
  IC50: > 33 µM
Cytochrome P450 3A4 [9]
  IC50: > 33 µM
